High-throughput results as filed in PubChem.
Diaph act CS: activates diaphorase or chemically reduces, flagging diaphorase assay artifacts | Diaphorase/resazurin coupled assay, resorufin fluorescence, 16 min; active compounds read high; 1 = vehicle wells, 0 = NADH-free wells | activation factor at 20 µM | 190,000 tested, 0.005% active | AID 1229;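 active = diaphorase activity raised at least twofold by the compound at 20 µM; inactive = activation factor below 2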
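System – purified diaphorase enzyme from Clostridium kluyveri · Input – enzyme 0.07 U/mL final · Also added – final NADH 0.114 mM, resazurin 0.1 mM · Measured by – fluorescence of resorufin, 544 nm excitation, 590 nm emission · Timing – 16 min enzyme reaction, ambient temperature · Measure – resorufin increase flagging diaphorase activators or reducers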
DTT redox prof: compounds producing H2O2 with reducing agent – biochemical, NIH compound library profiling, artefact control for MLSCN library redox annotation, primary screen. DTT-dependent redox cycling H2O2, phenol red/HRP absorbance; 100% = 100 µM peroxide control, 0% = buffer. activation, % at 10 µM. 200,000 tested, 0.03% active;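 active = activation of at least 50% relative to the plate's high and low controls in the primary single-dose screen; inactive = activation below 50%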;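 also: compound incubated with DTT at 0.8 mM final as the reducing agent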
G6PDH counter: inhibits Leuconostoc G6PDH, flagging false hits in G6PDH-based assays; Purified L. mesenteroides G6PDH, diaphorase/resazurin coupled fluorescence, 45 min; inhibition, % at 5 µM; 200,000 tested, 0.12% active
Lmaj promast: inhibitors of Leishmania major promastigote growth; Leishmania major promastigotes, resazurin fluorescence viability; 200,000 tested, 9% active; AID 1063; inhibition, % at 10 µM;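 also: promastigotes grown with compound for 44 hours at 28 °C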
PfGluPho inh: PfG6PD (Plasmodium falciparum) enzyme inhibition. PfGluPho enzyme, NADPH resazurin-diaphorase fluorescence. inhibition, % at 20 µM. 350,000 tested, 0.78% active. AID 504690;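 active = inhibition reaching at least a set limit at 20 µM in the primary screen, cut at about 59% in these data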
Diaphorase inh: counter-screen for diaphorase-based assays: diaphorase inhibitors and chemical oxidizers; 190,000 tested, 0.69% active; AID 1217; inhibition, % at 20 µM; diaphorase resazurin-to-resorufin fluorescence, NADH, 16 min; bacterial (C. kluyveri) enzyme, not human;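 active = primary screen inhibition at 20 µM above a set limit, cut at about 50% in these data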
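Test system: bacterial diaphorase enzyme (C. kluyveri); Quantity: 0.14 U/mL diaphorase, enzyme working solution; Times: reaction incubation of 16 min at room temperature; Measured by: fluorescence of resorufin formed from resazurin, Ex 544/Em 590 nm; Benchmarks: positive control minus NADH, DMSO neutral control.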
Numbers stand for hits; n = inactive; x = not tested or not shown. The sample as a whole holds a higher share of hits than the screen did. Rule as the data show it, unless noted: active = inhibition above about 50%; inactive = the rest.

SMILES	Diaph act CS	DTT redox prof	G6PDH counter	Lmaj promast	PfGluPho inh	Diaphorase inh
C=CCN(CC=C)Cc1c(O)ccc2c(=O)c(-c3ccccc3)coc12	x	x	x	x	n	x
COC(=O)c1ccc(CN2CCN(CC(C)C)C(CCO)C2)cc1 (centres undefined)	x	x	x	x	n	x
CN(C(=O)COc1ccc([N+](=O)[O-])cc1)C1CCS(=O)(=O)C1 (centres undefined)	n	n	n	n	n	n
COc1ccc(-c2cc(C(F)F)n3ncc(C(=O)N4CCSCC4)c3n2)cc1	n	n	n	n	n	n
COc1ccc(/C=C/C(=O)NC(=S)NNC(=O)c2cccnc2)cc1	n	n	n	93	n	75
CCN(Cc1ccccc1)S(=O)(=O)c1cc(C(=O)NCC2CCCCC2)ccc1OC	n	n	n	98	n	n
CCCN1Cc2cccc(C(=O)N3CCN(c4cc(Cl)ccc4C)CC3)c2C1=O	n	n	n	97	n	n
COC(=O)Cn1ccnc1[N+](=O)[O-]	x	x	x	x	n	x
CCOc1ccc(S(=O)(=O)N2CCC(C(=O)N3CCc4ccccc4C3)CC2)cc1	x	x	x	x	n	x
CC(C)(C)Nc1nc(NN)nc(NC(C)(C)C)n1	n	n	n	81	n	n
CN1CCN(S(=O)(=O)c2ccc(-c3ccc(S(=O)(=O)N4CCN(C)CC4)cc3)cc2)CC1	n	x	n	x	x	n
CCOC(=O)CSc1nc2ccc(Nc3nc(N4CCOCC4)nc(N4CCOCC4)n3)cc2s1	n	n	n	n	n	n
CC[n+]1c(/C=C2/C=C(C)CC(C)(C)C2)sc2ccc(OC)cc21	n	n	n	100	n	n
COc1ccc(C(CC(=O)Nc2cc(OC)cc(OC)c2)n2cccc2)cc1 (centres undefined)	n	n	n	96	n	n
Fc1ccc(C(c2nnnn2C2CCCC2)N(Cc2ccco2)CC2CCCO2)cc1 (centres undefined)	n	n	n	78	n	n
COC(=O)c1cc2c(ccn2-c2ccc(F)cc2)n1Cc1ccc(OC(C)=O)cc1	n	n	n	93.0	n	n
CCOC(=O)NC1(Nc2ccc(Cl)cn2)Oc2ccccc2O1	n	n	n	n	x	54
CN1C(=O)C(C)(C)c2cc(S(=O)(=O)N3CCC(C(=O)NCc4ccccc4Cl)CC3)ccc21	x	x	x	x	n	x
CCOc1cccc(OCCCCN2CCOCC2)c1	n	n	n	92.6	n	n
CNc1cccccc1=S	n	n	n	n	65.3	n
COc1ccc2oc(C(=O)OCC(=O)NC3(C#N)CCCC3)c(C)c2c1	x	x	x	x	n	x
Cc1ccc2cc(CN(Cc3ccc(F)cc3)Cc3nnnn3C3CCCC3)c(=O)[nH]c2c1	n	n	n	81	n	n
Clc1ccc(CNCc2cccs2)cc1Cl	n	n	n	n	n	n
Cc1ccc2[nH]c(=O)c(CN(CCCN3CCOCC3)Cc3nnnn3C3CCCC3)cc2c1	n	n	n	n	n	n
O=C(c1ccccc1)N1CCN(C(=S)NCCc2ccccc2)CC1	n	n	n	53.0	n	n
SMILES	Diaph act CS	DTT redox prof	G6PDH counter	Lmaj promast	PfGluPho inh	Diaphorase inh
Cc1cc(C)c2[nH]c(=O)c(CN(Cc3nnnn3C3CCCC3)C3CCCCC3)cc2c1	n	n	n	n	n	n
COc1ccc(OCCCn2cc(/C=C3/C(=N)N4C=C(C)SC4=NC3=O)c3ccccc32)cc1	n	n	n	87	n	n
CC1=C(C)/C(=N\OC(=O)/C=C/c2ccccc2)C=CC1=O	n	n	n	100	n	n
CC(=O)COc1cc(C)cc2oc(=O)cc(-c3ccccc3)c12	n	n	n	n	n	n
Cc1c(C(=O)O/N=C(\N)c2ccccn2)cccc1[N+](=O)[O-]	x	x	x	x	n	x
Cc1cc(C)cc(NS(=O)(=O)c2ccc(NC(=S)NC(=O)c3cccs3)cc2)c1	n	n	n	96	n	n
O=C(/C=C/c1ccc(Cl)cc1)Nc1nccs1	n	n	n	n	n	n
COC(=O)c1ccc(CN2CCCC(CCC(=O)NCc3ccc(C)o3)C2)cc1 (centres undefined)	n	n	n	77	n	n
CCN(CC)S(=O)(=O)c1ccc(C)c(NC(=S)N2CCN(Cc3ccc4c(c3)OCO4)CC2)c1	n	n	n	96	n	n
O=C(Nc1ccc(CN2CCOCC2)cc1)c1ccc2ccccc2c1	x	x	x	x	n	x
Cn1c(SCc2ccccc2)nccc1=O	x	x	x	x	n	x
COc1ccccc1NCc1ccc([N+](=O)[O-])s1	n	n	n	60.0	n	n
O=C1/C(=C/c2ccc(C(=O)O)cc2)CCC/C1=C\c1ccc(C(=O)O)cc1	n	x	n	66.0	n	n
Cc1ccc(Cl)cc1N(Cc1ccc(C(=O)NCc2cccnc2)cc1)S(=O)(=O)c1ccccc1	n	n	n	82.6	n	n
COc1ccc(O)c(C(=O)c2cc(C(=O)NCCc3ccccc3)c(=O)n(CCc3ccccc3)c2)c1	n	n	n	77.3	n	n
CCn1ncc(Br)c1C(=O)N(C)C12CC3CC(CC(C3)C1)C2	n	n	n	51	n	n
Cc1cc(C)cc(NC(=O)C(OC(=O)c2ccc([N+](=O)[O-])o2)c2ccccc2)c1 (centres undefined)	n	n	n	n	n	n
Cc1ccc(N2CCC3CC2c2cc(-c4ccc(C(F)(F)F)cc4)ccc23)cc1 (centres undefined)	x	x	x	x	n	x
COc1cc(CNC(C)c2ccccc2)c(Br)cc1OCC(N)=O (centres undefined)	n	n	n	n	n	n
Cc1nn2c(N3CCN(C(=O)c4ccco4)CC3)cc(C(C)(C)C)nc2c1-c1ccccc1	n	n	n	57.0	n	n
CC(C)CC(=O)NC(=S)Nc1cccc(NC(=O)c2ccccc2)c1	n	n	n	100	n	n
CC1=C(C)/C(=N/OC(=O)c2cccc([N+](=O)[O-])c2)C=CC1=O	n	n	n	100	n	n
Cc1cc(C(=O)CSc2n[nH]c(N)n2)c(C)n1-c1ccc(F)cc1	n	n	n	n	n	n
O=[N+]([O-])c1ccccc1NC(=S)N/N=C/c1ccc(O)c(O)c1	n	n	n	n	n	72
O=C1/C(=C\c2cccnc2)CCc2ccccc21	n	n	n	100.3	n	n
COc1ccc2oc(C(=O)c3ccccc3)c(NC(=O)CN3CCN(C)CC3)c2c1	n	n	n	98	n	n
COc1ccc(CC2(CO)CCN(Cc3cccnc3)CC2)cc1	n	n	n	89	n	n
CC(=O)c1cccc(OCCCOc2cccc3cccnc23)c1	x	x	x	x	n	x
